Measured values reported in ChEMBL document CHEMBL1135791, “Lysergamides of isomeric 2,4-dimethylazetidines map the binding orientation of the diethylamide moiety in the potent hallucinogenic agent N,N-diethyllysergamide (LSD)” (J Med Chem, 2002).
Values joined by “and” are separate entries in the source; they are usually repeats but may differ in a detail not shown here. Identical values can stand only once.

What was measured:
[1] = molecular target: T1, 5-hydroxytryptamine receptor 1D (Homo sapiens, UniProt P28221); experiment: Binding affinities towards 5-hydroxytryptamine 1D receptor alpha
Method in brief: (§1)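 Screening-panel competition binding. […] Each Ki was replicated 2–3 times and is reported as mean ± SEM from nonlinear fitting. Receptor source and radioligand are not given beyond an online protocol.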

Rattus norvegicus [2] = experiment: Compound was evaluated for the percentage of rats disrupted following a dose of 0.02 mg/kg and 0.049 uM/kg; assay type: functional
Method in brief: (§2)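 LSD-trained rats (0.08 mg/kg ip vs saline, two-lever, FR50) were given the test drug ip 30 min before extinction sessions, with ≥8 rats per dose. A session was scored as disrupted if 50 presses on one lever were not completed within 5 min. The value is the percentage of rats disrupted at each dose.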

Rattus norvegicus [3] = experiment: Compound was evaluated for the percentage of rats selecting the drug lever (SDL) following a dose of 0.01 mg/kg and 0.025 uM/kg; assay type: functional
[4] = molecular target: T2, 5-hydroxytryptamine receptor 1A (Homo sapiens, UniProt P08908); experiment: Binding affinity towards 5-hydroxytryptamine 1A receptor using [3H]8-OH-DPAT as radioligand
T2 sequence (P08908 whole entry): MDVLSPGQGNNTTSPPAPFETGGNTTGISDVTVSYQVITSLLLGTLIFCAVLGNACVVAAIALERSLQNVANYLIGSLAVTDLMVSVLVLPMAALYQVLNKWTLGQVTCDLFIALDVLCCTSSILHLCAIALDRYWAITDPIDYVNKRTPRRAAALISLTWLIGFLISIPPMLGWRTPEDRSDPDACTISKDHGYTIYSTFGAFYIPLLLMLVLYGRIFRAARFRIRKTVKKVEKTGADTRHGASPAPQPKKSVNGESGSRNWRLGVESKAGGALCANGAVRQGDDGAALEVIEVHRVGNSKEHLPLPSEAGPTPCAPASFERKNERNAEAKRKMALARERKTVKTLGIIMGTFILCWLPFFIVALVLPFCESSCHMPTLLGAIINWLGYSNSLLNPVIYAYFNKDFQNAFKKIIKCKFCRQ

Rattus norvegicus [5] = experiment: Compound was evaluated for effective dose measured in mg/kg following a dose of 0.02 mg/kg and 0.049 uM/kg (95%CI); assay type: functional
[6] = molecular target: T3, 5-hydroxytryptamine receptor 2B (Homo sapiens, UniProt P41595); experiment: Binding affinities towards 5-hydroxytryptamine 2B receptor; method in brief: as §1
Rattus norvegicus [7] = experiment: Compound was evaluated for effective dose measured in mg/kg following a dose of 0.04 mg/kg and 0.097 uM/kg (95%CI); range 0.007-0.016; assay type: functional
D(2) dopamine receptor [8] = molecular target: T4, D(2) dopamine receptor (Homo sapiens, UniProt P14416); experiment: Binding affinity towards Dopamine receptor D2
Rattus norvegicus [9] = experiment: Compound was evaluated for the percentage of rats selecting the drug lever (SDL) following a dose of 0.02 mg/kg and 0.049 uM/kg; assay type: functional
Rattus norvegicus [10] = experiment: Compound was evaluated for the percentage of rats selecting the drug lever (SDL) following a dose of 0.04 mg/kg and 0.097 uM/kg; assay type: functional
D(1A) dopamine receptor [11] = molecular target: T5, D(1A) dopamine receptor (Mus musculus, UniProt Q61616); experiment: Binding affinity towards Dopamine receptor D1; method in brief: as §1
Rattus norvegicus [12] = experiment: Compound was evaluated for the percentage of rats disrupted following a dose of 0.01 mg/kg and 0.025 uM/kg; assay type: functional; method in brief: as §2
[13] = molecular target: T6, 5-hydroxytryptamine receptor 6 (Homo sapiens, UniProt P50406); experiment: Binding affinities towards 5-hydroxytryptamine 6 receptor
Method in brief: (§3)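 Screening-panel competition binding. Each Ki was replicated 2–3 times and is reported as mean ± SEM from nonlinear fitting. Receptor source and radioligand are not given beyond an online protocol.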

Rattus norvegicus [14] = experiment: Compound was evaluated for the percentage of rats selecting the drug lever (SDL) following a dose of 0.08 mg/kg and 0.194 uM/kg; assay type: functional
[15] = molecular target: 5-hydroxytryptamine receptor 1E (Homo sapiens, UniProt P28566); experiment: Binding affinity towards 5-hydroxytryptamine 1E receptor; method in brief: as §1
Histamine H1 receptor [16] = molecular target: T7, Histamine H1 receptor (Homo sapiens, UniProt P35367); experiment: Binding affinity towards Histamine H1 receptor; method in brief: as §3
[17] = molecular target: T8, 5-hydroxytryptamine receptor 5A (Homo sapiens, UniProt P47898); experiment: Binding affinities towards 5-hydroxytryptamine 5A receptor
Rattus norvegicus [18] = experiment: Percentage of rats selecting the drug lever (SDL) after 0.01 mg/kg, 0.023 uM/kg dose; assay type: functional
D(1A) dopamine receptor [19] = molecular target: T5, D(1A) dopamine receptor; experiment: Binding affinities towards Dopamine receptor D1; method in brief: as §1
D(1B) dopamine receptor = D(1B) dopamine receptor (Homo sapiens, UniProt P21918); experiment: Binding affinity towards Dopamine receptor D5; method in brief: as §3
Rattus norvegicus [20] = experiment: Percentage of rats disrupted after 0.04 mg/kg, 0.093 uM/kg dose; assay type: functional; method in brief: as §2
Rattus norvegicus [21] = experiment: Percentage of rats selecting drug lever (SDL) after 0.08 mg/kg, 0.186 uM/kg dose; assay type: functional
Rattus norvegicus [22] = experiment: Percentage of rats selecting the drug lever (SDL) after 0.02 mg/kg, 0.046 uM/kg dose; assay type: functional
Rattus norvegicus [23] = experiment: Percentage of rats selecting drug lever (SDL) after 0.04 mg/kg, 0.093 uM/kg dose; assay type: functional
[24] = molecular target: T1, 5-hydroxytryptamine receptor 1D; experiment: Binding affinity towards 5-hydroxytryptamine 1D receptor alpha using [3H]8-OH-DPAT as radioligand
Rattus norvegicus [25] = experiment: Percentage of rats disrupted after 0.01 mg/kg, 0.023 uM/kg dose; assay type: functional; method in brief: as §2
Rattus norvegicus [26] = experiment: Percentage of rats disrupted after 0.08 mg/kg, 0.186 uM/kg dose (95%CI); assay type: functional; method in brief: as §2
D(3) dopamine receptor = D(3) dopamine receptor (Homo sapiens, UniProt P35462); experiment: Binding affinity towards Dopamine receptor D3
D(4) dopamine receptor = molecular target: T9, D(4) dopamine receptor (Homo sapiens, UniProt P21917); experiment: Binding affinity towards Dopamine receptor D4; method in brief: as §3
T9 sequence (P21917 whole entry): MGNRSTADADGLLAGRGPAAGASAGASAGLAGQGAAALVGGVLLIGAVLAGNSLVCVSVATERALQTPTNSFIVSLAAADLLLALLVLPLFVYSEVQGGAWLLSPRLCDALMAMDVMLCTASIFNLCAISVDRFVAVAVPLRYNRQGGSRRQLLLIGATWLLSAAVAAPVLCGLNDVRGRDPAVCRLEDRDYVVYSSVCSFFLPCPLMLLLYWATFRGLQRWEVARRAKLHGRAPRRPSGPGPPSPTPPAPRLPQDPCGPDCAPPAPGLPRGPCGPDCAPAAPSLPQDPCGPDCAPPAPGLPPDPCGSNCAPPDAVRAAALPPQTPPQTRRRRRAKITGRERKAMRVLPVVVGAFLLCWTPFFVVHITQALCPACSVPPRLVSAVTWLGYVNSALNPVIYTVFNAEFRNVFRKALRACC

Rattus norvegicus [27] = experiment: Effective dose as nmol/kg after 0.02 mg/kg, 0.046 uM/kg dose (95%CI); assay type: functional
Rattus norvegicus [28] = experiment: Percentage of rats disrupted after 0.02 mg/kg, 0.046 uM/kg dose; assay type: functional; method in brief: as §2
Rattus norvegicus [29] = experiment: Effective dose in rats as nmol/kg after 0.04 mg/kg, 0.093 uM/kg dose (95%CI); assay type: functional
Rattus norvegicus [30] = experiment: Compound was evaluated for effective dose measured in mg/kg following a dose of 0.04 mg/kg and 0.097 uM/kg (95%CI); range 0.027-0.11; assay type: functional
Rattus norvegicus [31] = experiment: Compound was evaluated for effective dose measured in mg/kg following a dose of 0.04 mg/kg and 0.097 uM/kg (95%CI); assay type: functional
Rattus norvegicus [32] = experiment: Compound was evaluated for the percentage of rats selecting the drug lever (SDL) following a dose of 0.16 mg/kg and 0.388 uM/kg; assay type: functional
Method in brief: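 Test drug was given ip 30 min before sessions run under extinction, with ≥8 rats per dose. The first lever reaching 50 presses scored as selected. No completion within 5 min counted as disruption.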

Rattus norvegicus [33] = experiment: Compound was evaluated for effective dose measured in nmol/kg following a dose of 0.04 mg/kg and 0.097 uM/kg (95%CI); assay type: functional
[34] = molecular target: T6, 5-hydroxytryptamine receptor 6; experiment: Binding affinities against 5-hydroxytryptamine 6 receptor; method in brief: as §1
D(1A) dopamine receptor [35] = molecular target: T5, D(1A) dopamine receptor; experiment: Binding affinity against Dopamine receptor D1; method in brief: as §1
[36] = molecular target: T8, 5-hydroxytryptamine receptor 5A; experiment: Binding affinities against 5-hydroxytryptamine 5A receptor; method in brief: as §1
[37] = molecular target: T2, 5-hydroxytryptamine receptor 1A; experiment: Binding affinity against 5-hydroxytryptamine 1A receptor using [3H]8-OH-DPAT as radioligand
Method in brief: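 Competition binding at human 5-HT1A stably expressed in CHO cells (maintained in MEM, 10% dialyzed FBS, hygromycin B; serum-free 5 h before harvest, pellets stored –80 °C). 0.80 nM [3H]8-OH-DPAT, buffer 50 mM Tris/0.5 mM EDTA/10 mM MgCl2 pH 7.4, 60 min at 25 °C, filtration.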

D(2) dopamine receptor [38] = molecular target: T4, D(2) dopamine receptor; experiment: Binding affinity against Dopamine receptor D2; method in brief: as §1
Histamine H1 receptor [39] = molecular target: T7, Histamine H1 receptor; experiment: Binding affinity against Histamine H1 receptor; method in brief: as §1
[40] = molecular target: T1, 5-hydroxytryptamine receptor 1D; experiment: Binding affinities against 5-hydroxytryptamine 1D receptor alpha; method in brief: as §1
[41] = molecular target: 5-hydroxytryptamine receptor 7 (Homo sapiens, UniProt P34969); experiment: Binding affinities against 5-hydroxytryptamine 7 receptor
[42] = molecular target: T3, 5-hydroxytryptamine receptor 2B; experiment: Binding affinities against 5-hydroxytryptamine 2B receptor; method in brief: as §1
Rattus norvegicus [43] = experiment: Compound was evaluated for effective dose measured in mg/kg following a dose of 0.08 mg/kg and 0.194 uM/kg (95%CI); range 0.030-0.075; assay type: functional

T8 sequence (P47898 whole entry): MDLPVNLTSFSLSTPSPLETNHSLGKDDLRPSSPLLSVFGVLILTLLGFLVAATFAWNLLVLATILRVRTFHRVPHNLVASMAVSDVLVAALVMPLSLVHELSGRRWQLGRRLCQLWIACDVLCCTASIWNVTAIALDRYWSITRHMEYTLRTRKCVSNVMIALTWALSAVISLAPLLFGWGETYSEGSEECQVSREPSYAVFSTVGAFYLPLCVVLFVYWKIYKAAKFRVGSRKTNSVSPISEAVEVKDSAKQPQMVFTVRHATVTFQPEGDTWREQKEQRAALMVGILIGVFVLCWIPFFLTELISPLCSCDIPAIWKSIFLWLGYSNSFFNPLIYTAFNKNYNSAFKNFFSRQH
T3 sequence (P41595 whole entry): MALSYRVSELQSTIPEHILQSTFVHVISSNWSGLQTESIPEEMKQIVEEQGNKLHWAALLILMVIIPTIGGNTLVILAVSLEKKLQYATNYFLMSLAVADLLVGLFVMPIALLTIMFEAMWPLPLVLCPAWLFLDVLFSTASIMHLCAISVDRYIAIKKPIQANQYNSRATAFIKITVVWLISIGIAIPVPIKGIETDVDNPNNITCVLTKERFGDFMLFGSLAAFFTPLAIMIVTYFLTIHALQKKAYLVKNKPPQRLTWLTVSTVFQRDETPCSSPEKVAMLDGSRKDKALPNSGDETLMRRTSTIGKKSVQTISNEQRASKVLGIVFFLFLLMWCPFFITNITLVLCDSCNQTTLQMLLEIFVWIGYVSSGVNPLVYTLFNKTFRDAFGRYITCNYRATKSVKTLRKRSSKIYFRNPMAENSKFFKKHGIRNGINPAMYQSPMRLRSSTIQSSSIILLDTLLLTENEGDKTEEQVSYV
5-hydroxytryptamine receptor 1E, sequence (P28566 whole entry): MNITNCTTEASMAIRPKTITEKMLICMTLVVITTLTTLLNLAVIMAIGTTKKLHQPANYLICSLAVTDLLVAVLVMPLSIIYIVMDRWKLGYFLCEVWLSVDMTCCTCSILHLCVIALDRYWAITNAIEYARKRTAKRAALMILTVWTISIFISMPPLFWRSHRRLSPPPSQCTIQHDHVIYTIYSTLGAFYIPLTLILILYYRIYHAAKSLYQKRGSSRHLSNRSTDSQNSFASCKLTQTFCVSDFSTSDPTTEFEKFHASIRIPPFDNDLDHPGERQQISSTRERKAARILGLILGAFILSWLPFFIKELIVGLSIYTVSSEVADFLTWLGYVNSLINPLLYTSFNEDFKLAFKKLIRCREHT
T6 sequence (P50406 whole entry): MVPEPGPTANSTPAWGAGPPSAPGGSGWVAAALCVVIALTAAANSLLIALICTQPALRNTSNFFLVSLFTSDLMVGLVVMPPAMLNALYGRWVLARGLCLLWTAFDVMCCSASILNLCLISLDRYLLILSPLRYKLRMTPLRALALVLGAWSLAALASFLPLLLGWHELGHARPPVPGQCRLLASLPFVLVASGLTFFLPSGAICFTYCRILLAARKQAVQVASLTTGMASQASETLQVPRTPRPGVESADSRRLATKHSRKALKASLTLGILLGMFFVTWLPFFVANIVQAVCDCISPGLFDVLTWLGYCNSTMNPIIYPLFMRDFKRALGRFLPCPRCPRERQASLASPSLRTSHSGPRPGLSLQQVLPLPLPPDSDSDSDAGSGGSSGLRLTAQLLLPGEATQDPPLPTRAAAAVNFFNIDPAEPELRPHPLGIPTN
T1 sequence (P28221 whole entry): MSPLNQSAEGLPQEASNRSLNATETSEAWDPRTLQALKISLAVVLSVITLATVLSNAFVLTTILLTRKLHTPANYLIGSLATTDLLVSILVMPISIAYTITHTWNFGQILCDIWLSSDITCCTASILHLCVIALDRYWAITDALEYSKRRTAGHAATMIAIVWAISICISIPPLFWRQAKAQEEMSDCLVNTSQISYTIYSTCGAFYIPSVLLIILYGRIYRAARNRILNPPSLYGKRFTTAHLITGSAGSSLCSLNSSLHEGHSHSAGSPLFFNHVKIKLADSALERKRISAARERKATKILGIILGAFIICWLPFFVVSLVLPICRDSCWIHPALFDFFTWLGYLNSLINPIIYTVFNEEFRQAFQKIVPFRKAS
T4 sequence (P14416 whole entry): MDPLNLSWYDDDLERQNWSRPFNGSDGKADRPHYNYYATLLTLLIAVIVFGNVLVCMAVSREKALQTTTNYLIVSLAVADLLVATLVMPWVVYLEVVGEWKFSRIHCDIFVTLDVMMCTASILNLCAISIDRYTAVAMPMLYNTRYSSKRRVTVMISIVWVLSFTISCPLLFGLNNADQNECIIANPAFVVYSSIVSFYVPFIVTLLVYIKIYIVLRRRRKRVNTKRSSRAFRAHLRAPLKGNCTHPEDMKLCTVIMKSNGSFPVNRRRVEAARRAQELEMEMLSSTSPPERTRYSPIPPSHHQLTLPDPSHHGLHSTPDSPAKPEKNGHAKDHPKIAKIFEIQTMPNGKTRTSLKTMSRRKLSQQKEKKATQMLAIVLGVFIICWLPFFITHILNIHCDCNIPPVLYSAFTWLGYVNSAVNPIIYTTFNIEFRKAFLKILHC
T7 sequence (P35367 whole entry): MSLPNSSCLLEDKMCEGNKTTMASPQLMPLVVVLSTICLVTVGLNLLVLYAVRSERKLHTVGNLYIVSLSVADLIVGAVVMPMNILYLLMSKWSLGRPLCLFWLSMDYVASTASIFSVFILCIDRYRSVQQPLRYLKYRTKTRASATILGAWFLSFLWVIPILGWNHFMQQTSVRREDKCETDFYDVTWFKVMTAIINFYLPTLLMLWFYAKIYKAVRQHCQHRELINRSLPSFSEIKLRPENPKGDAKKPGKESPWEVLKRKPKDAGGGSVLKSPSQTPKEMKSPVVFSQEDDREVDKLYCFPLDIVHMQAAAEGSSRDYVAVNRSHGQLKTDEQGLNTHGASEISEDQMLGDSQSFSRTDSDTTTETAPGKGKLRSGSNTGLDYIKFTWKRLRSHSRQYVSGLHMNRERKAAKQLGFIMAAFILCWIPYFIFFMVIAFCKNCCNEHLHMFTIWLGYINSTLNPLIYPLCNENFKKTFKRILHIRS
T5 sequence (Q61616 whole entry): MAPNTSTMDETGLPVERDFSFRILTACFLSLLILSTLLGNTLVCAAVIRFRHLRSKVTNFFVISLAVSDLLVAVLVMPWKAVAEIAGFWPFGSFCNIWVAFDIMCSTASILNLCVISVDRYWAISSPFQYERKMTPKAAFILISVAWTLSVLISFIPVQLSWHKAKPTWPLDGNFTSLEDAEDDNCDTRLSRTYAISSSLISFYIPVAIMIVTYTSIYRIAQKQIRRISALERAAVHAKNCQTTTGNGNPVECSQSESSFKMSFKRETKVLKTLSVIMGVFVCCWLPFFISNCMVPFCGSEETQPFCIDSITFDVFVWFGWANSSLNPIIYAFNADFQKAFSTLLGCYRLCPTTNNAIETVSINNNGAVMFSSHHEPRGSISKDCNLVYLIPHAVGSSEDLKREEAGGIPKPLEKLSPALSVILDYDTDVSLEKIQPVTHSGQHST
D(3) dopamine receptor, sequence (P35462 whole entry): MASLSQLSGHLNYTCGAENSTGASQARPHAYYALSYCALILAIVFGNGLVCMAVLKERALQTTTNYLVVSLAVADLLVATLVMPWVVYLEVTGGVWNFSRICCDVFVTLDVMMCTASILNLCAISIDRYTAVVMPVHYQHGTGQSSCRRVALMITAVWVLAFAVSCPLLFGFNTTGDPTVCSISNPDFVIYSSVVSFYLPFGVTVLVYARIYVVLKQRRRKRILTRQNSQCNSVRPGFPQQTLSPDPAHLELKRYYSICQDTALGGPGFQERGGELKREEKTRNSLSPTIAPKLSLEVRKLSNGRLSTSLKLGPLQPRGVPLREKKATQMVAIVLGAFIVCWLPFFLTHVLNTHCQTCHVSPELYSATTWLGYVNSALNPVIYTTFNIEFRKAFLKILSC
D(1B) dopamine receptor, sequence (P21918 whole entry): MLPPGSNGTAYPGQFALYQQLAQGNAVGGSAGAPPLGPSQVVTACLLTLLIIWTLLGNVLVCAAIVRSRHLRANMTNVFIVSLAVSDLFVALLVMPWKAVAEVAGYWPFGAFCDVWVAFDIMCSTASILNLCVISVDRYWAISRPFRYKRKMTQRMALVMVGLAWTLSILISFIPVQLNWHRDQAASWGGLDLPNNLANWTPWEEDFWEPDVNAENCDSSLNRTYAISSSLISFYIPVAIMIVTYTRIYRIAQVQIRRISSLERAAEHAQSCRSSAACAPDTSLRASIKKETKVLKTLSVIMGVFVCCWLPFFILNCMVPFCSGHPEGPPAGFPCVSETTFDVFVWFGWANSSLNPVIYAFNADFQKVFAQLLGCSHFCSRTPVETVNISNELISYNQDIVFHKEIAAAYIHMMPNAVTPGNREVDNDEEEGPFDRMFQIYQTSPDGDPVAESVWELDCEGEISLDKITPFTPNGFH
5-hydroxytryptamine receptor 7, sequence (P34969 whole entry): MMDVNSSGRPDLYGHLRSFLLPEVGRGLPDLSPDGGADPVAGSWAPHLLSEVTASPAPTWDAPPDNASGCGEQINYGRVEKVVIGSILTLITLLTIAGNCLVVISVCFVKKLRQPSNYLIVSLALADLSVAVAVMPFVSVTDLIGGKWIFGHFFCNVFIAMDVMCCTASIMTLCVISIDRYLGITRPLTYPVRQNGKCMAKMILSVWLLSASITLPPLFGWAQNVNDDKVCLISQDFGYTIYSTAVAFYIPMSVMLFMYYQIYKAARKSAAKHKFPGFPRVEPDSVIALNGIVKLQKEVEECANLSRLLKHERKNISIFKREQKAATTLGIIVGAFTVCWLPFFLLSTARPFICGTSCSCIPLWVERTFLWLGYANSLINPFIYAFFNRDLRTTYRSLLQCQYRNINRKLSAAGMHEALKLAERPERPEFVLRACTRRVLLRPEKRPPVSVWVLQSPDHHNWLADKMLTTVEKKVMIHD

Structure (SMILES): C[C@H]1C[C@H](C)N1C(=O)[C@@H]1C=C2c3cccc4[nH]cc(c34)CC2N(C)C1 (some centres not stated)
- Ki [1]: 2.4 nM
- ED50 (Rattus norvegicus [2]): 0.025 µmol/kg
- D (Rattus norvegicus [3]): 7%
- Ki [4]: 0.45 nM
- D (Rattus norvegicus [5]): 0%
- ED50 (Rattus norvegicus [5]): 0.01 mg/kg
- Ki [6]: 27 nM
- SDL (Rattus norvegicus [7]): 100%
- Ki (D(2) dopamine receptor [8]): 110 nM
- D (Rattus norvegicus [9]): 0%
- SDL (Rattus norvegicus [10]): 67% and 90%
- Ki (D(1A) dopamine receptor [11]): 290 nM
- D (Rattus norvegicus [12]): 6%
- Ki [13]: 15 nM
- SDL (Rattus norvegicus [14]): 50%
- Ki [15]: 280 nM
- Ki (Histamine H1 receptor [16]): 2500 nM
- Ki [17]: 27 nM

Structure (SMILES): CCN(CC)C(=O)[C@@H]1C=C2c3cccc4[nH]cc(c34)C[C@H]2N(C)C1 [LYSERGIDE]
- SDL (Rattus norvegicus [18]): 17%
- Ki (D(1A) dopamine receptor [19]): 180 nM
- Ki (D(1B) dopamine receptor): 340 nM
- D (Rattus norvegicus [20]): 0%
- SDL (Rattus norvegicus [21]): 100%
- SDL (Rattus norvegicus [22]): 58%
- SDL (Rattus norvegicus [23]): 75%
- Ki (D(2) dopamine receptor [8]): 120 nM
- Ki [24]: 3.9 nM
- D (Rattus norvegicus [25]): 0%
- D (Rattus norvegicus [26]): 0%
- Ki (D(3) dopamine receptor): 27 nM
- Ki (D(4) dopamine receptor): 56 nM
- Ki [15]: 93 nM
- ED50 (Rattus norvegicus [27]): 0.045 µmol/kg
- D (Rattus norvegicus [28]): 0%
- ED50 (Rattus norvegicus [29]): 0.032 µmol/kg

Structure (SMILES): C[C@@H]1C[C@@H](C)N1C(=O)[C@@H]1C=C2c3cccc4[nH]cc(c34)CC2N(C)C1 (some centres not stated)
- Ki [1]: 2 nM
- D (Rattus norvegicus [2]): 0%
- SDL (Rattus norvegicus [30]): 80%
- Ki [4]: 6.8 nM
- Ki [6]: 310 nM
- Ki (D(2) dopamine receptor [8]): 330 nM
- D (Rattus norvegicus [9]): 0%
- D (Rattus norvegicus [31]): 17%
- ED50 (Rattus norvegicus [31]): 0.055 mg/kg
- D (Rattus norvegicus [10]): 10%
- SDL (Rattus norvegicus [32]): 40%
- Ki (D(1A) dopamine receptor [11]): 340 nM
- Ki [13]: 61 nM
- ED50 (Rattus norvegicus [33]): 0.066 µmol/kg
- ED50 (Rattus norvegicus [14]): 0.027 mg/kg
- SDL (Rattus norvegicus [14]; 0.08 mg/kg): 25% and 56%
- Ki [15]: 140 nM
- Ki (Histamine H1 receptor [16]): 1400 nM
- Ki [17]: 13 nM

Structure (SMILES): C[C@@H]1C[C@H](C)N1C(=O)[C@@H]1C=C2c3cccc4[nH]cc(c34)CC2N(C)C1 (some centres not stated)
- D (Rattus norvegicus [2]): 12%
- Ki [34]: 13 nM
- Ki (D(1A) dopamine receptor [35]): 230 nM
- Ki [36]: 16 nM
- Ki [37]: 1.1 nM
- Ki (D(2) dopamine receptor [38]): 60 nM
- Ki (Histamine H1 receptor [39]): 500 nM
- D (Rattus norvegicus [9]): 0%
- D (Rattus norvegicus [31]): 20%
- SDL (Rattus norvegicus [31]): 70%
- D (Rattus norvegicus [10]): 0%
- SDL (Rattus norvegicus [10]): 33%
- ED50 (Rattus norvegicus [32]): 0.03 mg/kg
- Ki [40]: 3.7 nM
- Ki [41]: 12 nM
- Ki [42]: 44 nM
- Ki [15]: 200 nM
- ED50 (Rattus norvegicus [43]): 0.047 mg/kg
